# Source: PubChem
# 697 NFkB inh = inhibitors of the PMA/ionomycin-induced NF-kB reporter in 697 B cells. 697 B-cell NF-kB luciferase reporter, 16 h. inhibition, % at 4 µM. 0.33% of 330,000 active. AID 435022; in the data active means inhibition above about 35%
# Jurkat NFkB inh = lowers PMA/ionomycin-induced NF-kB signal in Jurkat cells; PMA/ionomycin-induced NF-kB luciferase reporter, luminescence; inhibition, % at 4 µM; 0.53% of 330,000 active; AID 435003; in the data active means inhibition above about 50%
# GPR7 antag = antagonists of human GPR7 (neuropeptides B/W receptor 1); 1.1% of 290,000 active; GPR7-expressing cells, fluorescence antagonist assay; P48145; AID 1861; inhibition, % at 4.4 µM; in the data active means inhibition above about 16%, passing the limit was not always enough;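 further: cells stimulated with the agonist NPW; 0% = agonist with vehicle and 100% = vehicle without agonist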
# Target sequence (P48145 whole entry, looked up): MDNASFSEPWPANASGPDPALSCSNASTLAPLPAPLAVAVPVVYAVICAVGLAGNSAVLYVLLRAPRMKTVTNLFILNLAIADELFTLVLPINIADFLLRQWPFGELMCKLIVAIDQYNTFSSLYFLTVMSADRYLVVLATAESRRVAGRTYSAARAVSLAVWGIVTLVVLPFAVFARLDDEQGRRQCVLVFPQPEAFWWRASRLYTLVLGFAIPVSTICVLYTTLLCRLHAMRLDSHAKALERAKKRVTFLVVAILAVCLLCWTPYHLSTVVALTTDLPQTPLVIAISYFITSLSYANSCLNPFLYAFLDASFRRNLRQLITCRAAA
# HSF1 inh = HSF1 inhibition | NIH3T3-HGL HSE-luciferase, MG132-induced, luminescence 8 h; stronger effect = lower value | activity change, negative = inhibition, % at 7.5 µM (by protocol) | 0.77% of 300,000 active;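 active means more than half of replicate wells show activity change below -50%, luminescence cut by over half; inconclusive means some wells, but at most half, below -50%; inactive means no replicate well below -50%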;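 further: luciferase reports HSF-1 transcriptional activity via heat shock element; 0% = median of DMSO wells and -100% = zero luminescence signal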
# HSF-1 act = increases HSF-1 driven luciferase reporter signal. activation, % at 9 µM. 1.7% of 300,000 active. NIH3T3-HGL HSF-1 luciferase reporter, MG132, 8 h; 100% = twice DMSO control signal;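 active means mean replicate activation of at least 50% with a set share of replicates each reaching 50%; inconclusive means only one of those two conditions met; inactive means mean below 50% and too few replicates reaching it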;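 further: 0% = median of the neutral control wells and 100% = twice that signal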
# T cruzi repl = blocks replication of Trypanosoma cruzi; T. cruzi beta-gal in NIH3T3, luminescence, 90 h; AID 1885; inhibition, % (test concentration not listed); 1.4% of 300,000 active;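 active means mean inhibition across valid replicates above about 55%, limit read from the data; inconclusive means mean below that limit but half or more replicates reach it; inactive means mean below it, under half of replicates reach it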;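 further: signal also drops with host cell toxicity which is not excluded here; 0% = plate median of DMSO wells and 100% = zero luminescence signal; higher percent means less beta-gal luminescence so fewer parasites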
#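 Assay system: NIH/3T3 fibroblasts plus reporter T. cruzi. Amount: NIH/3T3 cells, 5,000 per well. Buffer or medium: DMEM, 2% fetal bovine serum. Doses: compound pinned at 50 nL/well, DMSO. Schedule: ≥90 h infection period, 3 h prior cell attachment. Signal: luminescent β-galactosidase signal after 60 min lysis. Read-out: parasite load inhibition, %.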
# GPR7 antag conf = human GPR7 antagonism, confirmation assay | inhibition, % at 4.4 µM | 52% of 2,400 active | AID 1952 | GPR7-expressing cells, calcium fluorescence antagonist mode | shares compounds with GPR7 antag; in the data active means inhibition above about 24%;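 further: stimulated with the GPR7 agonist NPW; 0% = agonist plus vehicle and 100% = vehicle alone without agonist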
# MCHR1 antag = antagonizes human MCHR1, a GPR7 antagonist counter-screen. shares compounds with GPR7 antag. MCHR1-expressing cells, fluorescence antagonist assay. inhibition, % at 4.4 µM. 62% of 2,400 active. AID 2148; in the data active means inhibition above about 22%;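 further: 0% = vehicle with agonist and 100% = vehicle without agonist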
# * hit, by the source's call; ? = inconclusive; . = no result given. A selection: hits, their analogues and other compounds. The true share with any hit is near 4.8%.
SMILES,697 NFkB inh,Jurkat NFkB inh,GPR7 antag,HSF1 inh,HSF-1 act,T cruzi repl,GPR7 antag conf,MCHR1 antag
O=C(NCc1ccc(S(=O)(=O)Nc2ccccc2Cl)s1)c1ccccc1,9,7,-17,0,5,-5,.,.
COc1ccc(C2=NS(=O)(=O)N(C)C(C(=O)NC3CCCCC3)=C2)cc1OC,16,-12,0,-9,-10,8,.,.
CCOC(=O)/C(=C/c1ccc(OC(=O)c2ccncc2)cc1)C(C)=O,15,-5,-11,16,14,-12,.,.
CC(/C=N/n1c(COc2ccccc2)n[nH]c1=S)=C\c1ccco1,13,12,-14,6,-1,-9,.,.
COc1ccc(CNC(=O)c2cc(-c3ccncc3)nc3c(C)cc(C)cc23)cc1OC,1,-14,-4,-4,-6,33,.,.
CCCNC(=O)c1nnsc1S(=O)(=O)c1ccc(Cl)cc1,-8,29,35*,.,.,.,79*,102*
O=c1c(Cl)c(Cl)cnn1Cc1nnc(-c2ccccc2Br)o1,-25,18,88*,?,-73,57*,89*,105*
N#CCOC(=O)[C@H](Cc1c[nH]c2ccccc12)NS(=O)(=O)c1ccc(Cl)cc1,6,0,43*,1,38,-5,49*,33*
O=C(c1cc2ccccc2o1)N1CCN(C/C=C/c2ccccc2)CC1,-4,7,29*,3,9,19,7,21*
Cc1cc2nc3n(c2cc1C)CC1CC(C(=O)NCc2ccco2)N(C)C31 (stereo not drawn),8,12,.,-1,-20,2,.,.
CC(=O)Nc1ccc2nc(-c3ccc(Br)o3)[nH]c2c1,-19,-41,-6,7,16,-2,.,.
CC(=O)c1cc(-c2ccccc2)n(CCC(=O)NC2CCC(C)CC2)c1C (stereo not drawn),15,11,23*,8,5,-2,5,-5
O=C(c1ccc2c(c1)OCO2)N(Cc1cccs1)C1(C(=O)NC2CCCCC2)CCCCC1,.,.,31*,4,4,16,40*,59*
Cn1c(Oc2ccccc2NCc2cccc(Br)c2)cc(=O)n(C)c1=O,-15,42,31*,7,6,8,22,33*
Cc1ccc(C2NC(=NCc3ccccc3)Nc3nc(C)cc(=O)n32)cc1 (stereo not drawn),7,12,26*,-14,-2,10,0,11
O=C(CSc1nnc(COc2ccccc2)n1Cc1ccco1)Nc1ccc2c(c1)OCCO2,26,3,29*,10,34,8,31*,33*
Cc1c(C)n(-c2ccccc2)c2ncnc(NCCN(C)C)c12,-33,-29,-3,-4,12,42,.,.
CCOC(=O)C(C(=O)N(C)Cc1ccccc1)C1CCCCC1 (stereo not drawn),-38,-10,32*,-32,-43,-13,27*,30*
OC(C#CCCN1CCCCC1)(c1ccccc1)c1ccccc1,1,-7,22*,2,10,-7,-8,6
O=C(c1nn(Cc2ccccc2)c(=O)c2ccccc12)N1CCN(c2ccccn2)CC1,-8,9,30*,0,13,19,32*,27*
COCCNC(=O)Cn1cc(C(=S)N2CCCCC2)c2ccccc21,4,-8,24*,-7,-12,-4,-6,3
CC(=O)c1c(C)[nH]c(C(=O)OCC(=O)Nc2ccc3c(c2)OCCO3)c1C,-8,-43,.,.,.,.,.,.
CC(=O)c1cccc(NC(=O)N2CC(C)OC(C)C2)c1 (stereo not drawn),9,2,-17,3,-7,-3,.,.
O=C(COC(=O)c1cc[n+]([O-])cc1)Nc1ccc([N+](=O)[O-])cc1Cl,-1,-19,2,5,10,8,.,.
CCN1CCN(c2c(Cl)cccc2NC(=O)c2ccc([N+](=O)[O-])o2)CC1,-17,40,28*,5,3,30,34*,34*
SMILES,697 NFkB inh,Jurkat NFkB inh,GPR7 antag,HSF1 inh,HSF-1 act,T cruzi repl,GPR7 antag conf,MCHR1 antag
COCc1nnc(NC(=O)c2ccccc2[N+](=O)[O-])s1,15,9,-3,1,-16,-6,.,.
Cc1ccc2nc(-c3ccc(O)cc3)oc2c1,-224,-134,-19,9,27,-8,.,.
CC(C)NC(=O)NC(=O)CSc1nnc(COc2ccccc2F)n1C(C)C1CC2CCC1C2 (stereo not drawn),-23,-10,32*,9,-16,42,28*,54*
Cc1c(CCC(=O)NCCCCCC(=O)O)c(=O)oc2c(C)c3oc4c(c3cc12)CCCC4,23,-13,4,-10,-7,-4,.,.
CN(CC(=O)Oc1ccc(-c2nnco2)cc1)S(=O)(=O)c1ccc(F)cc1,3,8,.,-2,-8,-9,.,.
CC(=O)NC(CC(=O)NNC(=O)C(C)Oc1ccccc1F)c1ccccc1 (stereo not drawn),17,10,.,-4,-2,-6,.,.
Cn1nc(C(=O)N2CCN(c3ccc([N+](=O)[O-])cc3)CC2)c2c1-c1ccccc1S(=O)(=O)C2,-5,0,-6,-5,-3,-4,.,.
CCCC(c1nnnn1Cc1ccco1)N1CCN(c2cc(Cl)ccc2C)CC1 (stereo not drawn),7,9,26*,.,.,.,35*,50*
COC(=O)C1CCN(C(c2cc(OC)c(OC)c(OC)c2)c2sc3nc(C)nn3c2O)CC1 (stereo not drawn),-17,-12,23*,0,3,-5,-10,3
O=[N+]([O-])c1cc(S(=O)(=O)N2CCCCCC2)ccc1Cl,-3,0,39*,.,.,.,63*,19
O=C(CCC1CC(=O)Nc2ccccc21)NCc1ccc(F)cc1 (stereo not drawn),-15,2,33*,5,-3,-1,12,23*
COc1ccc(-c2c(-c3ccccc3OC)oc3ccccc23)cc1F,-4,-17,.,.,.,.,.,.
Cc1nc(C(=O)N2CCc3c([nH]c4ccccc34)C2c2cc(F)ccc2F)cs1 (stereo not drawn),-5,-9,22*,17,13,12,1,9
CC1CN(C(=O)Nc2cccc(C(F)(F)F)c2)CC(C)O1 (stereo not drawn),17,-4,27*,2,3,9,24*,36*
O=C(CN1C(=O)COc2ccc(S(=O)(=O)N3CCCC3)cc21)NC1CCCCCCC1,-25,7,27*,7,11,6,-3,5
CCC1(CC)N([O-])C(C)=C(c2ccccc2)[N+]1=O,0,0,-12,2,-2,-4,.,.
